Measurements reported in PMC3715055 (Science translational medicine, 2012).

Legend:
[1] = tested on: LNCaP human prostate cancer xenografts; experiment: LNCaP xenograft efficacy in intact mice; type: in vivo, mouse; details: for treated-to-control tumor volume (T/C) ratio: maximally tolerated dose × 3
In short: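 Six-week-old male nude mice were inoculated in the flank with 2 × 10^6 LNCaP cells in Matrigel. Test compound was given i.v. at 56 mg/kg on days 0, 1 and 2. The docetaxel comparator was dosed on days 0, 2 and 5. Tumour volume was followed for 30 days against untreated mice by Student's t test. T/C was the treated-to-control tumour volume ratio.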

[2] = Dose-finding / maximum tolerated dose in mice; type: in vivo, mouse; details: for maximally tolerated dose: × 3 doses
[3] = tested on: TSU human bladder cancer cells; experiment: Clonal survival assay, PSMA-negative TSU cells, 72-hour exposure; type: cell-based; details: human cancer cell lines (Fig. 3A: TSU)
In short: (§1)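 Clonal survival assays used PSMA-negative TSU bladder and PSMA-positive LNCaP prostate cancer cells exposed to test compounds for 72 hours. IC50 was the concentration inhibiting proliferation by 50%. Assays were run in triplicate and reported as mean ± SE.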

[4] = tested on: LNCaP human prostate cancer cells; experiment: Clonal survival assay, PSMA-positive LNCaP cells, 72-hour exposure; type: cell-based; details: human cancer cell lines (Fig. 3A: LNCaP)
In short: as §1

[5] = Biodistribution in CWR22R-H-bearing castrated mice; type: in vivo, mouse
In short: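 Castrated mice carried CWR22R-H tumours started s.c. from 10 mg minced tumour in Matrigel. Five mice received one 56 mg/kg dose of test compound. Tumour, liver, kidney, skeletal muscle and brain were harvested 5 days later. Test compound and its PSMA cleavage products were measured in tissue by LC-MS. Tumour levels were compared with other tissues by Student's t test.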

SERCA pump [6] = biological target: T1, SERCA pump (Oryctolagus cuniculus, UniProt P04191); experiment: Intrinsic fluorescence binding competition on SERCA; details: intrinsic fluorescent studies
TSU cells = experiment: Intracellular free calcium in fura-2-loaded TSU cells; type: cell-based, human; details: PSMA-nonproducing TSU cells
SERCA pump [7] = biological target: T1, SERCA pump; experiment: SERCA pump assay with skeletal muscle microsomes; type: biochemical, rabbit; details: broken cell microsomal studies
[8] = Biodistribution in MCF-7 tumor-bearing mice; type: in vivo, mouse
[9] = tested on: PC-3 human prostate cancer cells; experiment: Clonal survival of PC-3 cells after repeated exposure; type: cell-based; details: 11 cycles of repeat exposure and clonal expansion, 500 nM
[10] = BALB/c mice; cited from earlier work
[11] = tested on: TSU human bladder cancer xenografts; experiment: TSU xenograft efficacy; type: in vivo, mouse; details: more intensive treatment schedule
[12] = Single-dose pharmacokinetics in BALB/c mice; type: in vivo, mouse; details: single dose of 67 mg/kg
In short: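 Wild-type BALB/c mice received a single i.v. dose of 67 mg/kg. Groups of three mice were sampled at time points over 24 hours. Plasma test compound and its 12ADTβAsp cleavage product were quantified by LC-MS/MS. Analysis was noncompartmental, with a semilog regression trend line.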

[13] = GLP toxicology in cynomolgus monkey; type: in vivo
In short: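 Toxicology was done in cynomolgus monkeys of both sexes at 10 mg/kg, with vehicle-treated controls. Necropsy was on day 33 and examined lymph nodes, spleen and thymus histologically. Splenic/body weight and thymus/body weight ratios were compared with vehicle animals, three per sex.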

[14] = Stability to hydrolysis in human plasma; type: in vitro ADME
[15] = tested on: MDA-PCa2b human prostate cancer xenografts; experiment: MDA-PCa2b xenograft efficacy in intact mice; type: in vivo, mouse
In short: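 Six-week-old male nude mice carried flank MDA-PCa2b tumours from 2 × 10^6 cells in Matrigel. Test compound was given i.v. at 56 mg/kg on 3 consecutive days. Tumour volume was followed for ≥30 days against untreated controls by Student's t test. Tumours harvested 4 days after the last dose had H&E staining and nuclear AR immunostaining with rabbit polyclonal anti-AR antibody.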

Fc-PSMA = Fc-PSMA (Homo sapiens, UniProt Q04609); experiment: PSMA prodrug hydrolysis with Fc-PSMA; type: biochemical; details: incubation with Fc-PSMA
In short: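 Enzyme activity was confirmed beforehand by 3H-NAAG hydrolysis. Aliquots taken over time were analysed by HPLC with 0.1% TFA in water and acetonitrile, 40–100% B over 25 min. Products were identified by co-elution and confirmed by MS. Human plasma and other purified proteases at equimolar level were also tested.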

GLP toxicology in rat = type: in vivo
[16] = Pharmacokinetics in monkey toxicological studies; type: in vivo; details: serum, intravenous
In short: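 Male and female monkeys received a single 1-hour treatment at 1 to 10 mg/kg. Serum levels of test compound were followed over 24 hours. Analysis was noncompartmental. Terminal half-life came from the terminal slope of a log-linear concentration–time plot.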

other purified proteases = experiment: Hydrolysis by other purified proteases; type: biochemical; details: equimolar concentrations of other proteases
[17] = Body weight of xenograft-bearing mice; type: in vivo, mouse; details: 56 mg/kg × 3, by 5 to 7 days after therapy, baseline by days 14 to 21
LNCaP cells = experiment: Growth inhibition of LNCaP cells with or without PSMA inhibitor PMPA; type: cell-based, human; details: 48-hour exposure, PMPA 10 μM
[18] = Phase 1 clinical trial pharmacokinetics; type: in vivo, human
In short: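 Eighteen advanced cancer patients in a phase 1 dose-escalation trial received a 1-hour i.v. infusion at 1.2 to 40 mg/m2. Serum concentrations were followed over 24 hours. Analysis was noncompartmental. AUC0–∞ used the linear trapezoidal method and t1/2 the log-linear terminal slope. Dose proportionality was assessed from AUC across doses.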

[19] = tested on: CWR22R-H human prostate cancer xenografts; experiment: CWR22R-H xenograft efficacy in castrated mice; type: in vivo, mouse; details: single 3-day course, 56 mg/kg × 3, out to ≥30 days
In short: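 Castrated mice had CWR22R-H xenografts from s.c. minced tumour (10 mg) in Matrigel. Three consecutive daily i.v. doses of 56 mg/kg were given on days 0, 1 and 2. Tumour volume was followed for ≥30 days against untreated controls by Student's t test. Body weight was recorded.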

[20] = tested on: MCF-7 human breast cancer xenografts; experiment: MCF-7 xenograft efficacy in female nude mice; type: in vivo, mouse; details: for T/C ratio: day 21
In short: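 Female nude mice with s.c. estrogen pellets carried flank tumours from 2 × 10^6 MCF-7 cells. Mice received one, two or three daily doses of 56 mg/kg test compound. Tumour volume and body weight were followed against untreated controls by Student's t test. Xenografts had histology 6 days after two doses. ER was stained with an ERα mAb. T/C was treated-to-control tumour volume.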

[21] = MCF-7, 5 days after single dose of G202 56 mg/kg

T1 sequence (P04191 whole entry): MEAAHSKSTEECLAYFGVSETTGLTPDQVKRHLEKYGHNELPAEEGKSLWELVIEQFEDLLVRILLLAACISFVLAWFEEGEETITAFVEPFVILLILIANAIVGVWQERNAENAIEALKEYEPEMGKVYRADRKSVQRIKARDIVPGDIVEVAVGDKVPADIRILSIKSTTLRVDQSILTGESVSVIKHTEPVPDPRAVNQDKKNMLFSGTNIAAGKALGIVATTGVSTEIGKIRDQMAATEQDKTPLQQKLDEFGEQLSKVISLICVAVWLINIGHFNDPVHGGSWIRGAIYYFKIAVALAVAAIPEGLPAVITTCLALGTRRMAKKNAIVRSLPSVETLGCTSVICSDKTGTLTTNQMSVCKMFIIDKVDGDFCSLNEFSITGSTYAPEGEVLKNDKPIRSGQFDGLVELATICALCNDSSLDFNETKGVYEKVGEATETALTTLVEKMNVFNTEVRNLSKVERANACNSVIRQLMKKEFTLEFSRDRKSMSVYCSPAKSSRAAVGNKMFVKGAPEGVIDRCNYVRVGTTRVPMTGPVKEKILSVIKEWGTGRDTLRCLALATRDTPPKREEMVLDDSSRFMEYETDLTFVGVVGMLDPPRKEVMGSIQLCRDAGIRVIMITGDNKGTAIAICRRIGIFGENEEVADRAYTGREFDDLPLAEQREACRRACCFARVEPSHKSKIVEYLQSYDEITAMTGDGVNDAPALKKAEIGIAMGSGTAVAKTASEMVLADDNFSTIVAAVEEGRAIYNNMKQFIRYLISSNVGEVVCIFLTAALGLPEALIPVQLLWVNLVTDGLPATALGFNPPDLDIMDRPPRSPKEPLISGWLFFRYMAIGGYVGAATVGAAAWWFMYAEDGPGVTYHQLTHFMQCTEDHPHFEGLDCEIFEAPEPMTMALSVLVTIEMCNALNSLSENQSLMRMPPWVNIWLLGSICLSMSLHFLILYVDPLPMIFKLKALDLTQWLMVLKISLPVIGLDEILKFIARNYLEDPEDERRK
Chain of Fc-PSMA (Q04609 44-750 limits assumed): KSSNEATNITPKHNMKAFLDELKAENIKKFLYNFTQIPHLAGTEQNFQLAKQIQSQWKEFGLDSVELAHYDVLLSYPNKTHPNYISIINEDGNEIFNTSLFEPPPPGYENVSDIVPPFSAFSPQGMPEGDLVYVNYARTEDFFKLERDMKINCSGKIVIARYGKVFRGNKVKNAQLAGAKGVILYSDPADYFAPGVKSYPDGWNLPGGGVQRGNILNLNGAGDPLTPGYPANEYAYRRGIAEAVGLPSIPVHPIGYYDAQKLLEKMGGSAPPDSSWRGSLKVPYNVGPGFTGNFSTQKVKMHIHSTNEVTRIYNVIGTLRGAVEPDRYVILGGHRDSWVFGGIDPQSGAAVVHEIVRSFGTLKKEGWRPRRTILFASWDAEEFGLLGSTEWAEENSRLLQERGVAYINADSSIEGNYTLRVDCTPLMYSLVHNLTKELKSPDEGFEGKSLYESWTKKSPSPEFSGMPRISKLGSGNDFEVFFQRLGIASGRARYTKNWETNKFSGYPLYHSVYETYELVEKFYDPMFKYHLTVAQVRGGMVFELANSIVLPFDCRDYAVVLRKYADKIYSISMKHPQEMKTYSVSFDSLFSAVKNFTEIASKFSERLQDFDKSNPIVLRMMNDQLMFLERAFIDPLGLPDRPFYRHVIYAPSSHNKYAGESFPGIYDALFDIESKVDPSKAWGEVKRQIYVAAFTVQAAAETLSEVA

CC(=O)O[C@@]12CO[C@@H]1C[C@H](O)[C@@]1(C)C(=O)[C@H](O)C3=C(C)[C@@H](OC(=O)[C@H](O)[C@@H](NC(=O)OC(C)(C)C)c4ccccc4)C[C@@](O)([C@@H](OC(=O)c4ccccc4)[C@H]21)C3(C)C [docetaxel, reference compound]
treated-to-control tumor volume (T/C) ratio [1]: 0.63 | maximally tolerated dose [2]: 0.39 µmol

C/C=C(/C)C(=O)O[C@H]1C(C)=C2[C@H]([C@@H]1OC(=O)CCCCCCC)[C@@](C)(OC(C)=O)C[C@H](OC(=O)CCCCCCCCCCCNC(=O)C[C@H](N)C(=O)O)[C@@]1(O)[C@H]2OC(=O)[C@@]1(C)O [12ADTβAsp]
cytotoxic potency compared with TG [3]: comparable to those of TG | cytotoxic potency compared with TG [4]: comparable to those of TG | accumulation in tumor tissue ([5]; 5 days after single dose of G202 56 mg/kg, CWR22R-H tumor): micromolar levels | fold higher amount in tumor tissue compared to normal brain ([5]; CWR22R-H, after G202 56 mg/kg): 354 fold | fold higher amount in tumor tissue compared to normal kidney ([5]; CWR22R-H, after G202 56 mg/kg): 15 fold | binding competition with cyclopiazonic acid (CPA) (SERCA pump [6]): competitively affect the binding of each other | maximal elevation in intracellular Ca2+ (TSU cells; 200 nM): up to 400 nM | potency at inhibiting the SERCA pump compared with TG (SERCA pump [7]): as potent at inhibiting the SERCA pump in broken cell microsomal studies as was TG | fold higher amount in tumors than in kidney [8, 21]: 3.5 fold | fold higher amount in tumors than in skeletal muscle [8, 21]: 1.6 fold | tumor concentration relative to that in CWR22R-H xenografts ([8]; MCF-7 versus CWR22R-H): 1/10

C/C=C(/C)C(=O)O[C@H]1C(C)=C2[C@H]([C@@H]1OC(=O)CCCCCCC)[C@@](C)(OC(C)=O)C[C@H](OC(=O)CCC)[C@@]1(O)[C@H]2OC(=O)[C@@]1(C)O [TG, thapsigargin]
clonal survival after repeated exposure [9]: no change in clonal survival | lethal dose for 100% of the test population (LD100) [10]: 0.2 mg/kg

C/C=C(/C)C(=O)O[C@H]1C(C)=C2[C@H]([C@@H]1OC(=O)CCCCCCC)[C@@](C)(OC(C)=O)C[C@H](OC(=O)CCCCCCCCCCCNC(=O)C[C@H](N)C(=O)N[C@@H](CCC(=O)N[C@@H](CCC(=O)N[C@@H](CCC(=O)N[C@@H](CCC(=O)O)C(=O)O)C(=O)O)C(=O)O)C(=O)O)[C@@]1(O)[C@H]2OC(=O)[C@@]1(C)O [G202, 12ADTβAsp-GluγGluγGluγGlu]
T/C ratio at 3 weeks after treatment [11]: 0.32 | fraction of dose converted in the circulation to 12ADTβAsp [12]: Less than 1% | animals with lymphoid depletion of lymph nodes ([13]; 10 mg/kg): five of six | animals with lymphoid depletion of spleen ([13]; 10 mg/kg): five of six | increase of splenic ratio ([13]; female monkeys, 10 mg/kg): 25% | decrease of splenic/body weight ratio versus vehicle ([13]; male monkeys, 10 mg/kg): 44% | decrease of thymus/body weight ratio versus vehicle ([13]; male monkeys, 10 mg/kg): 67% | bone marrow toxicity ([13]; monkey toxicology studies): no bone marrow toxicity | brain pathology ([13]; six monkeys, three consecutive doses of 10 mg/kg): within normal limits | amount detected in the brain ([5]; mouse biodistribution studies): low amounts | stability to hydrolysis in human plasma [14]: completely stable to hydrolysis in human plasma | increase in intracellular calcium (TSU cells; 5 mM (25-fold higher concentration)): no appreciable increase in intracellular calcium | treated-to-control tumor volume (T/C) ratio [1]: 0.15 | average regression of xenografts ([1]; single 3-day course, 56 mg/kg × 3, over a 30-day period): ~50% | androgen receptor (AR) expression in tumors ([15]; 4 days after 56 mg/kg × 3): marked down-regulation of AR expression | antitumor effect ([15]; single 3-day course, 56 mg/kg × 3, out to ≥30 days): Significant antitumor effects | hydrolysis by PSMA (Fc-PSMA): efficiently hydrolyzed by PSMA | brain pathology (GLP toxicology in rat; rat pathological studies): lack of toxicity to the brain | renal toxicity (GLP toxicology in rat; rat toxicological studies): transient reversible renal toxicity | bone marrow toxicity (GLP toxicology in rat; rat toxicology studies): no bone marrow toxicity | bone marrow toxicity ([2]; mouse toxicology studies): no bone marrow toxicity | MTD ([2]; mouse, in vivo, iv): 112 mg/kg | mortality of treated animals ([2]; up to three consecutive daily doses of 56 mg/kg (1 μmol/dose)): < 10% | maximally tolerated single intravenous dose ([2]; wild-type mice): 2 μmol/dose | TG molar equivalents deliverable systemically compared to TG alone ([2]; without significant host toxicity): > 150 fold | maximally tolerated dose [2]: 1.0 µmol | half-life [16]: 9.7 h | hydrolysis by other purified proteases (other purified proteases): not appreciably hydrolyzed | maximum body weight loss [17]: about 15% | growth inhibition of LNCaP cells on addition of PMPA (LNCaP cells): could be blocked | predicted increase of AUC for a doubling in dose ([18]; first six dose cohorts, 1.2 to 40 mg/m^2): 2.23 fold | terminal half-life in patients relative to monkey ([18]; human versus monkey): ~1.5 fold | half-life ([18]; human, serum, intravenous): 15.1 h | antitumor effect [19]: Significant antitumor effects | T/C ratio at 3 weeks after treatment ([20]; MCF-7): 0.05 | effect on tumor growth ([20]; single dose 56 mg/kg on 1 day): tumor growth delay | T/C ratio ([20]; three consecutive doses of 56 mg/kg): 0.06 ± 0.005 | T/C ratio ([20]; two consecutive doses of 56 mg/kg): 0.05 ± 0.006 | effect on tumor growth ([20]; two daily doses of 56 mg/kg, out to 30 days, all treated animals): sustained tumor regression | estrogen receptor (ER) expression in tumors ([20]; two doses of 56 mg/kg, nadir 3 days after the last dose): down-regulation of the estrogen receptor
